Vif inh – HIV Vif inhibition. 340,000 compounds, 0.35% hits. inhibition, % at 7.49 µM. HEK293T cells, Vif self-association by quenched fluorescence, imaging, 24 h. AID 602346; in the data active means inhibition above about 50%, passing the limit was not always enough; inconclusive means no clear call, values can overlap the other calls; inactive means below about 31%
T cell modulator – T cell immune modulation candidate; 330,000 compounds, 0.068% hits; response (vesicle binding), % at 7 µM; 2C CD8+ T cell-vesicle binding, flow cytometry; stronger effect = lower value; AID 2052;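 active means response, share of CD8 T cells binding vesicles, and their 90th percentile fluorescence all below set limits, cut at about 80% in these data, passing the limit was not always enough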;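 further: values below 100% mean blocked vesicle binding to the CD8+ T cells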
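Material: murine 2C transgenic CD8+ T lymphocytes / Also added: QL9-peptide-loaded Drosophila micro-vesicles bearing Ld, ICAM-1 and B7-1 / Schedule: binding step 1.5 h, 37 °C, antibody labelling 20 min, ice / Signal: flow cytometry, PE anti-B7-1 (FL2) versus Alexa647 anti-CD8 (FL8), PFA-fixed / Evaluation: percent CD8+ FL2 mean versus row control / Benchmarks: naked versus QL9-loaded vesicles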
CASP6 VEID inh – caspase-6 (human) enzyme inhibition | P55212 | purified caspase-6, Z-VEID-R110 cleavage fluorescence | inhibition, % at 12.5 µM | 350,000 compounds, 0.53% hits | AID 686996;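 active means mean inhibition across replicates at least about 35%, with every replicate also reaching that limit, limit read from the data; inconclusive means only one of the two criteria met; inactive means neither criterion met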;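 further: 0% = median of neutral control wells and 100% = no fluorescence left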
Target sequence (P55212 24-179 limits assumed): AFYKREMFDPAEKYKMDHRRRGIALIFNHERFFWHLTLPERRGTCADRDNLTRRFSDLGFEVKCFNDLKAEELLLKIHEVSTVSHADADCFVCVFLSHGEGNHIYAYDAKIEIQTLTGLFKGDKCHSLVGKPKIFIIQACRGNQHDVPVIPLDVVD
Target sequence (P55212 194-293 limits assumed): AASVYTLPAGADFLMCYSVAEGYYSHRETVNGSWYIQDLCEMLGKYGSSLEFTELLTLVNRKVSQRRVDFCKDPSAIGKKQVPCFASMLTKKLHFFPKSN
Myeloid diff 2 – myeloid differentiation induction; 360,000 compounds, 1% hits; calls only at 10 µM; ER-HoxA9 myeloid progenitors, lysozyme-GFP differentiation, flow cytometry;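 active means normalized GFP-positive differentiation at or above the plate's own cutoff, the solvent-only control mean plus 3 SD; inconclusive means no clear call, values can overlap the other calls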;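 further: cells exposed to compound for four days before flow analysis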
The depositor's hits bear a star; i = inactive; ? = inconclusive; . = not tested or not shown; + = active, no number. This is a sample that favours compounds with a hit; in the whole collection about 1.4% have one here.

SMILES | Vif inh | T cell modulator | CASP6 VEID inh | Myeloid diff 2
Cn1cnc(S(=O)(=O)N2C[C@H](O)COC[C@H]3O[C@@H](CC(=O)NCc4cc(F)cc(F)c4)CC[C@@H]32)c1 | . | . | 0 | .
O=C(C1=C[C@H](c2ccccc2)C[C@H](OCc2ccc(CO)cc2)O1)N1CCCC1 | . | . | -2 | .
COc1ccc2cc(-c3csc(-c4cccnc4)n3)ccc2c1 | 15 | 348 | . | i
O=C(CCCN1C(=O)c2ccccc2C1=O)Nc1ccc(Br)cn1 | 1 | 390 | . | i
Cn1c(CNc2ccccc2O)nc2ccccc21 | -4 | 461 | 4 | +
CCCC(=O)N1CCC2(CC1)CN(C(=O)c1ccc(F)cc1)[C@H](CO)c1[nH]c3cc(OC)ccc3c12 | . | . | -1 | .
CCc1ccccc1NC(=O)Cn1nnc(-c2cccs2)n1 | -3 | 608 | . | i
Cc1ccc(/C=C2/NC(=O)N(Cc3ccccc3)C2=O)s1 | . | 232 | . | i
CO[C@@H]1CN(C)C(=O)c2ccc(NC(=O)C3CCC3)cc2OC[C@@H](C)N(C(=O)CN(C)C)C[C@H]1C | . | . | 0 | .
O=C(C[C@H]1C=C[C@H](NC(=O)CCN2CCCCC2)[C@@H](CO)O1)Nc1ccccc1 | . | . | 1 | .
Cc1noc(C)c1S(=O)(=O)Nc1ccc2c(c1)C(=O)N([C@@H](C)CO)C[C@H](C)[C@@H](CN(C)S(=O)(=O)c1ccccc1)OCCCC[C@@H](C)O2 | . | . | 3 | .
CCOc1ccc(S(=O)(=O)NCC2(N3CCCCC3)CCCCC2)cc1 | -6 | . | -1 | i
CSc1ccc(CN(C)C(=O)c2cc(=O)c3ccccc3o2)cc1 | 13 | i | 1 | +
COn1c(=O)c(-c2ccccc2)[n+]([O-])c2ccccc21 | 51* | 77 | -1 | i
Cn1cccc1-c1cc(C(=O)N/N=C/c2ccc([N+](=O)[O-])cc2)[nH]n1 | 70* | 369 | 1 | i
O=S(=O)(c1ccc2oc(=S)[nH]c2c1)N1CCCCC1 | -3 | 167 | 1 | +
CC1(C)CC(=O)C(C=Nc2ccc(N)cc2)=C(O)C1 | -5 | 299 | -2 | +
COc1ccccc1NC(=O)COC(=O)CCC1CCCC1 | -9 | 384 | 1 | i
CC1CCCC(C)N1C(=O)COC(=O)/C=C/c1ccco1 (centres undefined) | -11 | 294 | 16 | i
O=C(CSc1ccsc1[N+](=O)[O-])NCc1ccco1 | 5 | 172 | 46* | i
COc1cccc(Nc2nc(CN3CCOCC3)nc3sc4c(c23)CCCC4)c1 | 96* | 441 | 0 | i
CCOc1ccc2nc(N3CCC(C(=O)N4CCN(C(=O)c5ccco5)CC4)CC3)sc2c1 | -5 | 250 | . | i
COc1ccc2c(c1)C(CC(C)=O)N(c1ccc(-c3cnc(OC)nc3)cc1)C(c1ccsc1)=C2 (centres undefined) | . | . | 0 | i
CCCCCCCCNC(=O)/C(C#N)=C/c1ccc2c(c1)OCCO2 | -2 | 173 | -2 | i
COc1ccccc1/C=C\C(=O)NCC(=O)N/N=C/c1cccc(OC)c1O | -7 | 466 | -2 | i
SMILES | Vif inh | T cell modulator | CASP6 VEID inh | Myeloid diff 2
C[C@H]1CN([C@@H](C)CO)C(=O)c2cc(NC(=O)Nc3ccc(F)cc3)ccc2O[C@H]1CN(C)Cc1ccncc1 | . | . | -3 | .
COc1ccccc1N1C(=O)c2cccc3c(N(C)CCO)ccc(c23)C1=O | 80* | 185 | 2 | i
CS(=O)(=O)N(CC(=O)Nc1ccc(CC#N)cc1)c1ccc(C23CC4CC(CC(C4)C2)C3)cc1 | 5 | 252 | -1 | +
Fc1cccc(Nc2nc(N3CCOCC3)nc(N3CCOCC3)n2)c1 | 15 | 112 | 2 | i
Cc1ccc2nc(-c3ccc(SCC(=O)Nc4ccc5c(c4)OCCO5)nc3)[nH]c2c1 | -1 | 213 | . | i
CCOc1ncccc1C(=O)Nc1ccccc1N1CCOCC1 | -2 | 275 | 2 | i
C[C@H]1CN([C@@H](C)CO)C(=O)c2cc(NC(=O)Nc3ccc4c(c3)OCO4)ccc2O[C@@H]1CN(C)Cc1ccc(-c2ccccc2)cc1 | . | . | 1 | .
C[C@H]1CN([C@@H](C)CO)C(=O)c2cc(-c3ccc(C#N)cc3)cnc2O[C@@H]1CN(C)C(=O)CC1CC1 | . | . | -3 | .
COc1cc(C(=O)NNC(=O)CCOc2ccccc2)cc(OC)c1OC | 10 | 468 | 2 | +
COc1ccc(CNC(=O)c2ccc(Cl)c(S(=O)(=O)N3CCOCC3)c2)cc1OC | -22 | 156 | 4 | +
COCC(=O)N(C)C[C@@H]1Oc2ncc(C#Cc3ccc(F)cc3)cc2C(=O)N([C@@H](C)CO)C[C@@H]1C | . | . | -1 | .
CN(C)C(=O)C[C@H]1CC[C@H](NC(=O)Nc2cccc(F)c2)[C@@H](CO)O1 | . | . | 1 | .
c1coc(CNc2c3c(nc4ccccc24)CCC3)c1 | -3 | 534 | . | +
Clc1ccc(-c2cc(-c3nnc4n3CCCCC4)c3ccccc3n2)cc1 | -8 | 156 | . | +
CC12N=C3SCc4ccccc4CN3[C@H](c3ccccc3O1)[C@H]2CO[Si](C)(C)C(C)(C)C | . | . | -1 | .
COc1cc(OC)c(CN2CCc3c([nH]c4ccccc34)C2)cc1Br | 0 | 282 | -3 | +
Cc1ccc(OCC(=O)c2c(N)n(C)c(=O)n(C)c2=O)c([N+](=O)[O-])n1 | -3 | 546 | 35* | i
O=C1CCSc2c1ccc1ccccc21 | -1 | . | -8 | +
COc1ccc(/C=N/NC(=O)c2ccccc2O)cc1Cn1cc([N+](=O)[O-])cn1 | 1 | 332 | 1 | i
COc1ccc2c3c([nH]c2c1)[C@H](CO)N(C(=O)c1ccccn1)CC31CN(S(C)(=O)=O)C1 | . | . | -3 | .
CC(O)C(NS(=O)(=O)c1ccc(Cl)cc1)C(=O)OCC(=O)c1c[nH]c2ccccc12 (centres undefined) | -3 | 205 | -3 | i
CC(C)C(NS(=O)(=O)c1c(Cl)cccc1Cl)C(=O)OCC(=O)c1c[nH]c2ccccc12 (centres undefined) | -4 | 234 | . | +
CC(=O)NC1C(=O)N(CCN2CCOCC2)c2ccc(Br)cc21 (centres undefined) | . | 76 | 34 | i
O=c1c2ccccc2nc(SCc2ccccc2F)n1C1CCCC1 | 4 | 128 | 38* | i
Cc1ccc(S(=O)(=O)N[C@@H]2CC[C@H](CCn3cc(C4CC4)nn3)O[C@H]2CO)cc1 | . | . | 1 | .
CC(=O)c1ccc(OCC(O)COc2ccc(C(C)=O)cc2)cc1 | 19 | 367 | . | i
O=C(COC(=O)c1ccccc1Br)NC1CCCCCCC1 | 5 | 587 | 0 | i
Cc1cccc(NC(=O)C(C)SCc2nc3sc4c(c3c(=O)[nH]2)CCCC4)n1 (centres undefined) | . | 802 | -2 | +
CC(C)NC(=O)N1[C@@H](CO)[C@@H](c2ccccc2)C12CN(C(=O)CN(C)C)C2 | . | . | -1 | .
